PfG6PD inh – PfG6PD (Plasmodium falciparum) enzyme inhibition | PfGluPho enzyme, NADPH resazurin-diaphorase fluorescence | inhibition, % at 20 µM | 350,000 tested, 0.78% active;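 active = inhibition reaching at least a set limit at 20 µM in the primary screen, cut at about 59% in these data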;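 note: 0% = DMSO wells with substrate and 100% = DMSO wells lacking glucose-6-phosphate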
G6PDH CS – inhibits Leuconostoc G6PDH, flagging false hits in G6PDH-based assays; inhibition, % at 5 µM; Purified L. mesenteroides G6PDH, diaphorase/resazurin coupled fluorescence, 45 min; AID 1020; 200,000 tested, 0.12% active; in the data active = inhibition above about 50%
Diaph inh CS – diaphorase inhibition or chemical oxidation counter-screen; diaphorase resazurin-to-resorufin fluorescence, NADH, 16 min; bacterial (C. kluyveri) enzyme, not human; inhibition, % at 20 µM; 190,000 tested, 0.69% active; AID 1217;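 active = primary screen inhibition at 20 µM above a set limit, cut at about 50% in these data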;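 note: plate controls were DMSO with full reaction for no effect and wells lacking NADH for full effect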
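System: Bacterial diaphorase enzyme (C. kluyveri) | Incubation: 16-min room-temperature incubation before reading | Benchmarks: No-NADH positive control and DMSO neutral control | Measured by: Resorufin fluorescence 544/590 nm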
HKDC1 inh – inhibitors of human hexokinase HKDC1. recombinant HKDC1, G6PDH/diaphorase resazurin coupled fluorescence. 340,000 tested, 0.16% active. Q2TB90. inhibition, % at 20 µM;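 active = inhibition above about 35% when tested at 20 µM, limit read from the data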;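 note: plate controls were DMSO wells with enzyme for no effect and DMSO wells lacking enzyme for full effect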
Target sequence (Q2TB90 whole entry, looked up): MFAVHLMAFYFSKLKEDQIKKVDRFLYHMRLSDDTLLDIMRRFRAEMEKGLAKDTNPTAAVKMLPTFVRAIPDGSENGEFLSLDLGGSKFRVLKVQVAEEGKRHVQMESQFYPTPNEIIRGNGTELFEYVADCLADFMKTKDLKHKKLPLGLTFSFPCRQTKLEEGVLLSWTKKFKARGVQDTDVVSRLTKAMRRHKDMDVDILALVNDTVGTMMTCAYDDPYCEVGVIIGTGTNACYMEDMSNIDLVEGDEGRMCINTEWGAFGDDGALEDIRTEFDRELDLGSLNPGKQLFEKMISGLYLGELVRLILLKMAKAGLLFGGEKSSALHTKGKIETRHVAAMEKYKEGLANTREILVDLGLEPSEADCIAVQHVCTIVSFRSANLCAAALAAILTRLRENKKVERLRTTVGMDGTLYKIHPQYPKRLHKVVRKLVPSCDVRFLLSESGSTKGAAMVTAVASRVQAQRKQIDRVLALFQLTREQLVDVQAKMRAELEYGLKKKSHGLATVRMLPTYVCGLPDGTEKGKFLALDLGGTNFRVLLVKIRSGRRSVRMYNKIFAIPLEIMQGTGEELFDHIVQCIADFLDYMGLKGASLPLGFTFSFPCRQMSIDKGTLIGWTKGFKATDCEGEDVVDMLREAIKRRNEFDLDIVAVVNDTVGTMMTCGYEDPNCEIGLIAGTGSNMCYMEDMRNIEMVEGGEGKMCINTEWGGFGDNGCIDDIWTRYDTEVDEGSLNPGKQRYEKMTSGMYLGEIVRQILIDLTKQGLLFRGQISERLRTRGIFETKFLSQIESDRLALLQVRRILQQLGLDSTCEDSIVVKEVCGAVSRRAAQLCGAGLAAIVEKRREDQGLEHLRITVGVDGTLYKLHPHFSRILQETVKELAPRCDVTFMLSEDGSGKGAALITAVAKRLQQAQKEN
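Assay system: recombinant HKDC1 hexokinase; detection: coupled resazurin fluorescence, excitation 525 nm, emission 613 nm; benchmarks: DMSO-plus-enzyme-mix negative control, buffer-substituted positive control; compound dosing: single 20 µM dose; schedule: 90 min at room temperature in dark; also added: glucose plus 1 mM ATP as hexokinase substrates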
Diaph act CS – counter-screen for diaphorase-based assays: diaphorase activators and chemical reducers; Diaphorase/resazurin coupled assay, resorufin fluorescence, 16 min; stronger effect = higher value; 1 = vehicle wells, 0 = NADH-free wells; activation factor at 20 µM; 190,000 tested, 0.005% active; AID 1229;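 active = diaphorase activity raised at least twofold by the compound at 20 µM; inactive = activation factor below 2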
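Material: purified diaphorase enzyme from Clostridium kluyveri; Also added: 0.114 mM NADH and 0.1 mM resazurin, final amounts; Doses: single compound dose of 20 µM, 1% DMSO final; Times: 16 min enzyme reaction, ambient temperature; Detection: resorufin fluorescence, excitation 544 nm, emission 590 nm; Measure: increased resorufin signal from activators or reducing compounds.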
PfGluPho conf – confirmation of Plasmodium falciparum G6PD inhibitors. recombinant PfGluPho, NADPH-diaphorase-resazurin fluorescence. 2,400 tested, 34% active. inhibition, % at 20 µM. AID 504753. shares compounds with PfG6PD inh;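 active = inhibition of at least 50% at 20 µM in any single replicate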;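 note: 0% = DMSO with substrate and 100% = DMSO lacking glucose-6-phosphate substrate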
Diaphorase 10uM – diaphorase inhibition or oxidation at 10 uM NADPH. diaphorase-coupled resazurin reduction, fluorescence, NADPH 10 uM. 820 tested, 39% active. inhibition, % at 20 µM. shares compounds with PfG6PD inh;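 active = average inhibition reaching 50% or more with the compound at 20 µM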;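 note: resorufin red fluorescence formed as diaphorase reduces resazurin using NADPH; 0% = DMSO with enzyme and 100% = DMSO without enzyme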
Diaph ctr 30uM – diaphorase inhibition or oxidation at 30 uM NADPH. Diaphorase/resazurin coupled assay, resorufin fluorescence. inhibition, % at 20 µM. shares compounds with PfG6PD inh. 820 tested, 29% active;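 active = inhibition averaging 50% or more, tested at 20 µM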;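 note: 0% = DMSO with enzyme and 100% = DMSO wells lacking diaphorase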
Numbers without * were called inactive; nt = no result shown. In the library only some 1.3% were active in any assay of this set; here they are far more common.

SMILES	PfG6PD inh	G6PDH CS	Diaph inh CS	HKDC1 inh	Diaph act CS	PfGluPho conf	others
CC1CCCC2(C1)NC(=S)c1c(sc3c1CCCC3)N2 (centres undefined)	64*	5	50	-3	0.5	11
CCOC(=O)c1ccc(N=c2ssnc2Cl)cc1	88*	1	19	-8	0.8	30
Cc1ccc(N=Cc2ccc[nH]2)c(O)c1	77*	-31	31	7	0.7	40
CCN(CC)Cc1cc(Nc2c3ccccc3nc3c4ccccc4n(C)c23)cc(CN(CC)CC)c1O	80*	nt	nt	20	nt	28
COc1cc(C(=O)O/N=C2/C=CC(=O)C(C)=C2C)cc(OC)c1OC	32	4	33	7	0.7	nt
CCN(c1ccccc1)S(=O)(=O)c1ccc(C(=O)N2CCCC(C(F)(F)F)C2)cc1 (centres undefined)	-7	nt	nt	-4	nt	nt
COC(=O)c1[nH]c2ccc(C)cc2c1NS(=O)(=O)c1ccc(F)c(C)c1	68*	7	16	5	0.8	23
O=C(COC(=O)c1cccs1)Nc1cccc(S(=O)(=O)N2CCOCC2)c1	-9	-3	16	16	0.8	nt
COC(=O)c1sc(NC(=S)NNC(=O)c2c(Br)c(C)nn2C)c(C(=O)OC)c1C	61*	nt	nt	-5	nt	38
CCCn1c(O)c(CN2CCCCC2)c(C)c(C#N)c1=O	4	30	34	12	0.7	nt
CCO[C@@H]1OC(C(=O)Nc2ccccc2)=C[C@H](c2ccccc2)[C@H]1CCCO	27	7	18	-1	0.8	nt
Cc1cc(/C=N/NC(=O)c2ccncc2)c(C)n1-c1ccccc1	8	-5	13	0	0.9	nt
CCOC(=O)c1c(CSCc2ccccc2)oc2ccc(O)c(CN(C)C)c12	59*	nt	nt	0	nt	40
O=C(c1ccccc1)c1c[nH]c(C(=O)NNc2ccccc2)c1	69*	1	8	-4	0.9	14
O=C(O)CSc1nnc(-c2ccccc2Br)n1-c1cccc(C(F)(F)F)c1	8	-2	6	-14	0.9	nt
O=C(Nc1nc2c(s1)CCCC2)c1ccc2ncsc2c1	65*	2	21	1	0.8	9
COc1ccc2c(c1)C1(C)CC(C)(C)N2C(=O)N1c1ccccc1 (centres undefined)	73*	18	14	4	0.9	47
c1ccc(Cn2ccnc2C2OCCO2)cc1	-14	nt	nt	nt	nt	nt
Cc1ccc(-n2c(N)c(C(=O)NCc3cccnc3)sc2=S)cc1	68*	13	-1	-7	1	7
CC(=O)Nc1ccc(S(=O)(=O)Nc2cccc3cccnc23)cc1	-7	nt	nt	7	nt	nt
CC(C)c1ccc(S(=O)(=O)N2CCN(C(=O)C3=COCCO3)CC2)cc1	-3	nt	nt	0	nt	nt
Cc1ccc(S(=O)(=O)N2CCN(CC(=O)N/N=C\C(Cl)=C\c3ccccc3)CC2)cc1	5	10	19	-7	0.8	nt
O=C(Nc1nnc(C2CC2)s1)c1ccc(Cl)nc1	80*	nt	nt	3	nt	58*	Diaphorase 10uM=64*;Diaph ctr 30uM=50
Cc1ccc(NC(=O)CN2C(=O)S/C(=C\c3ccc(-c4cccc(C(=O)O)c4C)o3)C2=O)cc1	nt	4	28	nt	0.7	nt
Cc1ccc(OCCn2cc(C=O)c3ccccc32)cc1	12	nt	nt	-2	nt	nt
SMILES	PfG6PD inh	G6PDH CS	Diaph inh CS	HKDC1 inh	Diaph act CS	PfGluPho conf	others
O=C(NCCCN1CCOCC1)c1sc2cc([N+](=O)[O-])ccc2c1Cl	88*	1	6	15	0.9	95*	Diaphorase 10uM=-22;Diaph ctr 30uM=-21
O=[N+]([O-])c1ccccc1/C=N/n1c(-c2cccnc2)n[nH]c1=S	37	-3	41	-3	0.6	nt
Nc1c(C(=O)NCc2ccco2)sc2nc(N3CCOCC3)c3c(c12)CCCC3	66*	2	20	9	0.8	-1
CC(=O)N(Cc1ccc(F)cc1)c1cccc(C)c1C	-10	19	14	4	0.9	nt
O=[N+]([O-])c1ccc(Oc2cccc3cccnc23)c(Cl)c1	111*	nt	nt	4	nt	80*	Diaphorase 10uM=72*;Diaph ctr 30uM=60*
O=C(/C=C/c1ccc(-c2ccccc2)o1)c1ccccc1	111*	22	24	9	0.8	5
CSc1ccccc1NC(=O)c1ccccc1	-8	-3	1	-12	1	nt

High-throughput results (PubChem BioAssay)
